{"source": "paper PMC7661742", "about": "(Molecular cancer therapeutics, 2020)", "key": {"[1]": {"tested_on": "primary leukemia cells from chronic lymphocytic leukemia patients", "assay": "CD20-mediated ADCC with rituximab on primary CLL cells", "assay_type": "cell-based, human", "summary_of_the_method": "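Primary CLL cells and autologous PBMCs from patients were cultured 48 h with rituximab (10 μg/ml) plus CDK8/19 inhibitor or vehicle. Leukemia-cell depletion was counted by flow cytometry against PKH26 reference microbeads and normalised to the mean of DMSO controls (n=5). The no-NK arm used CLL cells pretreated 48 h with vehicle or inhibitor, then 4 h with vehicle or rituximab. Cell death was read by flow cytometry (n=4).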"}, "MC-38 cells": {"tested_on": "MC-38 cells", "assay": "Viability assay, MC-38", "assay_type": "cell-based, mouse", "summary_of_the_method": "(§1)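 Mouse tumour cells were plated in 96-well plates with CDK8/19 inhibitor over a concentration range, with 72 h or 120 h timing depending on the growth of each line. Cells were held at 37°C, humidified, 5% CO2. Viability was read by CellTiter-Glo luminescence or AlamarBlue, and curves were fitted by iterative sigmoidal analysis.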"}, "[2]": {"tested_on": "STAT1^S727 phosphorylation", "assay_type": "in vivo, mouse", "settings": "daily oral dose of 10 mg/kg, for at least 6 h"}, "[3]": {"tested_on": "granzyme B-positive murine spleen-derived NK cells", "assay": "Modulation of granzyme B in mouse splenocytes", "assay_type": "cell-based", "settings": "murine spleen-derived NK cells activated with IL-15 in vitro; 150 nmol/l, 44 h", "summary_of_the_method": "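Cells received 2.5 ng/ml IL-15, 150 nmol/l test compound, or both, for 44 h at 37°C and 5% CO2. Protein transport inhibitor was present for the last 4 h. Cells were stained for CD3ε, NK1.1 and intracellular granzyme B after fix/perm and gated viable CD3−NK1.1+GZMB+ (3–6 mice per group).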"}, "CDK4": {"target": "CDK4 (Homo sapiens, UniProt P11802)", "sequence (P11802 whole entry)": "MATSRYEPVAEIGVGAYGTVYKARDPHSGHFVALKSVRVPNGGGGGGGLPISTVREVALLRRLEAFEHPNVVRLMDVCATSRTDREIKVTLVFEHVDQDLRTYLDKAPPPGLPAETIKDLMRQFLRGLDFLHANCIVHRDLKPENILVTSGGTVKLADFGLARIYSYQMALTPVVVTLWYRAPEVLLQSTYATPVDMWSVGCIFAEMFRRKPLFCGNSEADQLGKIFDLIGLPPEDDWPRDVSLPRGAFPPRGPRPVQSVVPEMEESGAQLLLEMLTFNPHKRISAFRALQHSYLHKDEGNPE", "sequence (P24385 whole entry partner)": "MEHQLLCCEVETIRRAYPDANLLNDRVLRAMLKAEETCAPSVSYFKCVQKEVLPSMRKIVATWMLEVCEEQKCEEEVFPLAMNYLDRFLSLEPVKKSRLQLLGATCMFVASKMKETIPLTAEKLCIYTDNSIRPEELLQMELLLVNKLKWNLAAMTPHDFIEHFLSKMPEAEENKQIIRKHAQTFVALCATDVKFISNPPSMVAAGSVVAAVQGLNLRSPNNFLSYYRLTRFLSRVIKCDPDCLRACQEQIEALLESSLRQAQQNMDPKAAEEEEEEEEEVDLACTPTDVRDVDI", "assay": "SelectScreen Kinase Profiling, CDK4", "assay_type": "biochemical", "summary_of_the_method": "(§2)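 Kinases were run in a commercial kinase profiling service. Single-point tests used 1 μM test compound at the ATP concentration specified per kinase. IC50 curves started at 20 μM, followed by 10 subsequent […] dilution steps.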"}, "CDK1": {"target": "CDK1 (Homo sapiens, UniProt P06493)", "sequence (P06493 whole entry)": "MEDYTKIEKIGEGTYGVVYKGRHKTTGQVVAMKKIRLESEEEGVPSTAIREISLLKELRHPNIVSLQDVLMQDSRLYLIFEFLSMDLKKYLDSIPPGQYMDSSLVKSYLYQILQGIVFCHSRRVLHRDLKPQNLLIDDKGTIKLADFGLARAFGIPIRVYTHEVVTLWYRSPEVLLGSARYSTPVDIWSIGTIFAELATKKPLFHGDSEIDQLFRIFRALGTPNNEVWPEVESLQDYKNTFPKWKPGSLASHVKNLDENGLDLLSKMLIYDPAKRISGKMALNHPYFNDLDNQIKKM", "sequence (P14635 whole entry partner)": "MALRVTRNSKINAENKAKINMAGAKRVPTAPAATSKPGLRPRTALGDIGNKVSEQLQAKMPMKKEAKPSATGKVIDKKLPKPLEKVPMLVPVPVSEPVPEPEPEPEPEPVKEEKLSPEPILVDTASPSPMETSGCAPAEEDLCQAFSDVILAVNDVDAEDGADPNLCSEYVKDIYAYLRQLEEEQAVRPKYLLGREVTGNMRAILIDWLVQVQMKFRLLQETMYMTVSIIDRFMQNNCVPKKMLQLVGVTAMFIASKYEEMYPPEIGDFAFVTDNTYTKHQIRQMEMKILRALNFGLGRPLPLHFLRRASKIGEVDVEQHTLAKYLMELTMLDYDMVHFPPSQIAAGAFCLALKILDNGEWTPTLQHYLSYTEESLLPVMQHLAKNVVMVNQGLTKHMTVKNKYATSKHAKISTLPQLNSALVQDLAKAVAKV", "assay": "SelectScreen Kinase Profiling, CDK1", "assay_type": "biochemical", "summary_of_the_method": "as §2"}, "[4]": {"tested_on": "perforin secretion from NK92MI cells", "assay": "Perforin release assay", "assay_type": "cell-based, human", "settings": "24 h, ELISA", "summary_of_the_method": "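NK92MI cells were seeded at 40.000 cells/well with test compound over a concentration range and held 24 h at 37°C, humidified, 5% CO2. IL-15 (50 ng/ml) served as positive control. Secreted perforin in supernatants was quantified by ELISA.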"}, "EMT6 tumors": {"tested_on": "EMT6 tumors", "assay": "In vivo efficacy, EMT6 murine mammary carcinoma model", "set-up": "species or system mouse", "settings": "BI-1347 monotherapy"}, "B16-F10 cells": {"tested_on": "B16-F10 cells", "assay": "Viability assay, B16-F10", "assay_type": "cell-based, mouse", "summary_of_the_method": "as §1"}, "MC38 tumors": {"tested_on": "MC38 tumors", "assay": "In vivo efficacy, MC-38 murine syngeneic colon adenocarcinoma model", "set-up": "species or system mouse", "settings": "BI-1347 10 mg/kg daily oral; anti-PD-1 10 mg/kg i.p. twice weekly", "summary_of_the_method": "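Female C57BL/6N mice were implanted subcutaneously with 100 thousand MC38 cells and randomized by body weight on day 3, 5 mice per group. The anti-PD-1 was rat IgG2a anti-mouse PD-1 (RMP1–14). Readouts were response and TGI at day 20 and complete responses at study end. Groups were compared by one-tailed, non-adjusted Mann Whitney test.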"}, "CDK7": {"target": "CDK7 (Homo sapiens, UniProt P50613)", "sequence (P50613 whole entry)": "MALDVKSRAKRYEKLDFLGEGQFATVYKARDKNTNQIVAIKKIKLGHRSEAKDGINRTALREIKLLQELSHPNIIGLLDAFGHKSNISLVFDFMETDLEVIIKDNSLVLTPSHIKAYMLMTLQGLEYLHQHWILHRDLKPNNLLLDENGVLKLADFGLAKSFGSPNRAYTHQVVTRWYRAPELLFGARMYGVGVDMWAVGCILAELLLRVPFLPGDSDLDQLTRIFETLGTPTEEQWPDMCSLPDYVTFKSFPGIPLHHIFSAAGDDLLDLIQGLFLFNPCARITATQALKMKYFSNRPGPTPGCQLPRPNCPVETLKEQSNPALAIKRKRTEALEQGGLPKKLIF", "sequence (P51946 whole entry partner)": "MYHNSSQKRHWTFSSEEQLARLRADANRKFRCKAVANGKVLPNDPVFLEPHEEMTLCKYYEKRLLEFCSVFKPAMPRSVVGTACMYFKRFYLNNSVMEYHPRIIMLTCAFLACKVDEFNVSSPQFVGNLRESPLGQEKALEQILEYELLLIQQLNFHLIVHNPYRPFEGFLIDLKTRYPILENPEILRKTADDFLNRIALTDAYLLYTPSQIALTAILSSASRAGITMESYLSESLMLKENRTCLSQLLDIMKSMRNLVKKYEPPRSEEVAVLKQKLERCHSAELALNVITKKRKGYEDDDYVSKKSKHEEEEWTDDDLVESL", "sequence (P51948 whole entry partner)": "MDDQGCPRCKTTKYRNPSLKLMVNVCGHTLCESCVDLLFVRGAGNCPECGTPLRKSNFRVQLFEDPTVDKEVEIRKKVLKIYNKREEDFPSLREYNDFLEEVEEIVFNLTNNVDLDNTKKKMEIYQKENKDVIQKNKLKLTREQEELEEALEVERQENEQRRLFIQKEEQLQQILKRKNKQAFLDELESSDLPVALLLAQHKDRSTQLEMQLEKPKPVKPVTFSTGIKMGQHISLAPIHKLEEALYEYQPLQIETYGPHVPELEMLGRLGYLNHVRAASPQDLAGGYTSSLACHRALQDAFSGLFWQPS", "assay": "SelectScreen Kinase Profiling, CDK7", "assay_type": "biochemical", "summary_of_the_method": "as §2"}, "CDK19": {"target": "CDK19 (Homo sapiens, UniProt Q9BWU1)", "sequence (Q9BWU1 whole entry)": "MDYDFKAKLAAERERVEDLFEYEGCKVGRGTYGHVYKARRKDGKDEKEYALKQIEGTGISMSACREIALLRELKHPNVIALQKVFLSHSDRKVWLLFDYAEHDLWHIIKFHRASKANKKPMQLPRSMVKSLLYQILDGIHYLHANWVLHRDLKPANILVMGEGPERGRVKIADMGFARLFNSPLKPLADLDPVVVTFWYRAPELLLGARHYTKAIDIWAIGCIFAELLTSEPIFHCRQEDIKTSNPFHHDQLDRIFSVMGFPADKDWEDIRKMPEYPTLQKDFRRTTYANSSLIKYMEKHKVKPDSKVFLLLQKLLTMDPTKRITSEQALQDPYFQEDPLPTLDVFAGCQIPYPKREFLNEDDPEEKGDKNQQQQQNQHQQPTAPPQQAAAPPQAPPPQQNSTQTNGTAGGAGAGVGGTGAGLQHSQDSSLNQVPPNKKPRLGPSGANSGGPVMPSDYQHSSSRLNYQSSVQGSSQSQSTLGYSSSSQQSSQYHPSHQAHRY", "assay": "SelectScreen Kinase Profiling, CDK19", "assay_type": "biochemical", "summary_of_the_method": "as §2"}, "CDK2": {"target": "CDK2 (Homo sapiens, UniProt P24941)", "assay": "SelectScreen Kinase Profiling, CDK2", "assay_type": "biochemical", "summary_of_the_method": "as §2"}, "CDK6": {"target": "CDK6 (Homo sapiens, UniProt Q00534)", "sequence (Q00534 whole entry)": "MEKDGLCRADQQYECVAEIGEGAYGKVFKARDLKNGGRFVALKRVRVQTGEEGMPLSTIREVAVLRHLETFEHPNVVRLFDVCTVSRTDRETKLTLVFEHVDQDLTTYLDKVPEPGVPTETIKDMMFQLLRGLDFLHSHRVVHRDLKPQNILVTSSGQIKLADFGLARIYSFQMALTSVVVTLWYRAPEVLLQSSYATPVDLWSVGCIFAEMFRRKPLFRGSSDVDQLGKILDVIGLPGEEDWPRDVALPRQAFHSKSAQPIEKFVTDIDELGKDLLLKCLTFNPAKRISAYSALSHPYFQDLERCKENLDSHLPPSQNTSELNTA", "sequence (P24385 whole entry partner)": "as the sequence (P24385 whole entry partner) above", "assay": "SelectScreen Kinase Profiling, CDK6", "assay_type": "biochemical", "summary_of_the_method": "as §2"}, "Mouse pharmacokinetics": {"assay": "Mouse pharmacokinetics", "assay_type": "in vivo", "settings": "mice", "summary_of_the_method": "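C57BL/6 mice (n=3 per group) were given test compound orally at 25 mg/kg or intravenously at 1 mg/kg. Plasma concentrations were measured by LC-MS at set time points after dosing.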"}, "Metabolic stability": {"assay": "Metabolic stability", "assay_type": "in vitro ADME", "settings": "compared with Compound 2", "summary_of_the_method": "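Test compound was incubated with cryopreserved hepatocytes, and compound depletion was quantified over 240 min by LC/MS/MS. In vivo hepatic clearance was predicted from depletion using the well-stirred model.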"}, "CDK9": {"target": "CDK9 (Homo sapiens, UniProt P50750)", "sequence (P50750 whole entry)": "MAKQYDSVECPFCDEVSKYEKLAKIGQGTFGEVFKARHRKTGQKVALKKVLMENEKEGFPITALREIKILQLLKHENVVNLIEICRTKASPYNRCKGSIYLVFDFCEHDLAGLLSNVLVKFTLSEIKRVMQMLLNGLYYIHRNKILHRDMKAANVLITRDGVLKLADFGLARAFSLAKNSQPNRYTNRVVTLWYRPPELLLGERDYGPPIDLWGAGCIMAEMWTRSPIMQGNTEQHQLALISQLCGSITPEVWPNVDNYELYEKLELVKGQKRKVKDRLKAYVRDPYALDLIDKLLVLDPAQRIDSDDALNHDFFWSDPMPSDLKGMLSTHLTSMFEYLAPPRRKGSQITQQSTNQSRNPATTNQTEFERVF", "sequence (O60563 whole entry partner)": "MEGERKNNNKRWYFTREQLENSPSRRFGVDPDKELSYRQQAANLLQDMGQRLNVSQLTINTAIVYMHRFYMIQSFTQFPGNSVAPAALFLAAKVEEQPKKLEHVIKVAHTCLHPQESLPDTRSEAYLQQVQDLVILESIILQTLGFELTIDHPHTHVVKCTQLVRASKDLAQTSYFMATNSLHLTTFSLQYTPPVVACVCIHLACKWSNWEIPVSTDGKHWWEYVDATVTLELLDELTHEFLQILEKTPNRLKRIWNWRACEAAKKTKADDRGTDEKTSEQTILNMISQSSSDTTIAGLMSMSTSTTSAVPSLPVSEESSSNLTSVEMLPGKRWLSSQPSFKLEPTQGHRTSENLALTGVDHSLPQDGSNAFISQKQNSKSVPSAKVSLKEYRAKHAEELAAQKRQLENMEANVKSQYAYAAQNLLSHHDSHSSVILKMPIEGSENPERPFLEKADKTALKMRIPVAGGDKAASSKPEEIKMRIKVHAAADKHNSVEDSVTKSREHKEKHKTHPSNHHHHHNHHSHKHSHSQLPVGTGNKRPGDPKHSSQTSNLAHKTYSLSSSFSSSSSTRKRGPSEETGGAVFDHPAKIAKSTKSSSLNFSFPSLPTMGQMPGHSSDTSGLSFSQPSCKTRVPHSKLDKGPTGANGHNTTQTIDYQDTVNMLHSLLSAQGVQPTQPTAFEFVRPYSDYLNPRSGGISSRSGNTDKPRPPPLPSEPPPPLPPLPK", "assay": "SelectScreen Kinase Profiling, CDK9", "assay_type": "biochemical", "summary_of_the_method": "as §2"}, "B16-F10-luc2 melanoma": {"tested_on": "B16-F10-luc2 melanoma", "assay": "In vivo efficacy, B16-F10-luc2 syngeneic melanoma model", "settings": "10 mg/kg daily oral", "summary_of_the_method": "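Female C57BL/6N mice received 100 thousand B16-F10-luc2 cells intravenously. They were randomized by body weight on day 5, 10 mice per group, then dosed orally once daily. Tumor burden was read as average radiance by luciferase in vivo imaging, alongside survival and body weight. TGI = [1-((treated(final) – treated(Day1))/(control(final) – control(Day1)))] * 100%.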"}, "EMT6 cells": {"tested_on": "EMT6 cells", "assay": "Viability assay, EMT6", "assay_type": "cell-based, mouse", "summary_of_the_method": "as §1"}}, "note": "pIC50: −log10 of the molar value."}
{"smiles": "CN(C)C(=O)Cn1cc(-c2ccc(-c3cncc4ccccc34)cc2)cn1", "note": "[BI-1347]", "values": [{"measurement": "ADCC mediated depletion of primary leukemia cells by rituximab", "setting": "[1]; in presence of PBMCs, 48 h", "value": "enhances"}, {"measurement": "enhanced ADCC effect in absence of NK cells", "setting": "[1]; purified CLL cells with rituximab, no NK cells", "value": "not observed"}, {"measurement": "in vitro sensitivity", "setting": "MC-38 cells", "value": "resistant"}, {"measurement": "reduction of phosphorylation of STAT1^S727", "setting": "[2]", "value": 60, "unit": "%"}, {"measurement": "increase of the proportion of granzyme B-positive NK cells", "setting": "[3]", "value": "approximately 4 fold"}, {"measurement": "inhibition of CDK4", "setting": "CDK4", "value": "no inhibition"}, {"measurement": "inhibition of CDK1", "setting": "CDK1", "value": "no inhibition"}, {"measurement": "perforin levels in the supernatant", "setting": "[4]", "value": "increased perforin levels"}, {"measurement": "median survival", "setting": "EMT6 tumors; 5 days on / 5 days off intermittent scheduling", "value": 26, "unit": "days"}, {"measurement": "median survival", "setting": "EMT6 tumors; daily oral 10 mg/kg, control 22 days", "value": 22.5, "unit": "days"}, {"measurement": "in vitro sensitivity", "setting": "B16-F10 cells", "value": "resistant"}, {"measurement": "CR [@ end of study, number of mice]", "setting": "MC38 tumors", "value": "0/5"}, {"measurement": "Response [@ d20, number of mice]", "setting": "MC38 tumors", "value": "2/5"}, {"measurement": "inhibition of CDK7", "setting": "CDK7", "value": "no inhibition"}, {"measurement": "pIC50", "setting": "CDK19", "value": "> 6.00"}, {"measurement": "inhibition of CDK2", "setting": "CDK2", "value": "no inhibition"}, {"measurement": "inhibition of CDK6", "setting": "CDK6", "value": "no inhibition"}, {"measurement": "exposure and bioavailability (F) after p.o. dosing", "setting": "Mouse pharmacokinetics", "value": "Excellent exposure and bioavailability"}, {"measurement": "plasma concentration 24 h after dosing relative to the CDK8 IC50", "setting": "Mouse pharmacokinetics; 25 mg/kg p.o.", "value": "around 100 fold"}, {"measurement": "clearance", "setting": "Mouse pharmacokinetics; i.v. administration", "value": 14, "unit": "% QH"}, {"measurement": "metabolic stability in vitro and in vivo", "setting": "Metabolic stability", "value": "higher metabolic stability"}, {"measurement": "inhibition of CDK9", "setting": "CDK9", "value": "no inhibition"}, {"measurement": "median survival advantage compared to vehicle-treated animals", "setting": "B16-F10-luc2 melanoma", "value": 4, "unit": "days"}, {"measurement": "tolerability (body weight)", "setting": "B16-F10-luc2 melanoma", "value": "well tolerated with minimal effect on body weight"}, {"measurement": "tumor growth inhibition (TGI)", "setting": "B16-F10-luc2 melanoma; day 23", "value": 94, "unit": "%"}, {"measurement": "tumor growth inhibition (TGI)", "setting": "B16-F10-luc2 melanoma; day 29", "value": 88, "unit": "%"}, {"measurement": "mice surviving until day 42", "setting": "B16-F10-luc2 melanoma; all control mice sacrificed by day 32", "value": "2/10"}, {"measurement": "in vitro sensitivity", "setting": "EMT6 cells", "value": "resistant"}]}
